# Test results: ChEMBL document CHEMBL2384910, “Lead optimization of 5-amino-6-(2,2-dimethyl-5-oxo-4-phenylpiperazin-1-yl)-4-hydroxyhexanamides to reduce a cardiac safety issue: discovery of DS-8108b, an orally active renin inhibitor” (Bioorg Med Chem, 2013)
# Activity calls are given as the source filed them. The rule behind the calls is not given here.
# Key:
# Cynomolgus monkey [1] = experiment: Inhibition of renin in furosemide pretreated cynomolgus monkey assessed as reduction in mean arterial blood pressure at 1 to 10 mg/kg, po up to 24 hrs; format: functional, organism-based; conditions: Macaca fascicularis
# Procedure, shortened: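 Conscious freely moving telemetered cynomolgus monkeys (n = 6), furosemide 5 mg/kg/day im for 3 days before dosing; fasted from morning, fed ≥8 h post-dose. Oral 1, 3, 10 mg/kg or 1% methylcellulose, crossover design; arterial pressure recorded from −3 to 24 h; hourly mean MAP; mean ± SEM.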
# Cynomolgus monkey [2] = experiment: Inhibition of renin in po dosed furosemide pretreated cynomolgus monkey plasma after 1 to 24 hrs; format: functional, organism-based; conditions: Macaca fascicularis
# Procedure, shortened: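 Cynomolgus monkeys pretreated with furosemide given single oral dose 1, 3 or 10 mg/kg or vehicle 1% methylcellulose. Venous blood into EDTA-2Na tubes at 1, 2, 4, 8, 24 h, chilled, centrifuged cold, plasma frozen; plasma renin activity by radioimmunoassay.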
# Canis familiaris [3] = experiment: Cardiotoxicity in anesthetized beagle dog assessed as change in QRS width at 0.5 mg/kg/min, iv after 30 mins relative to baseline; format: toxicity, organism-based, Canis lupus familiaris; parameters: route intravenous; conditions: in vivo, 0.5 h
# Procedure, shortened: (§1)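 Anesthetized dogs; after ECG parameters stabilized, compound infused iv continuously at 0.5 mg/kg/min for 1 h. ECG changes at 30 min as % change from baseline; 2 mL blood drawn from left femoral artery for plasma drug concentration.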
# Canis familiaris [4] = experiment: Cardiotoxicity in anesthetized beagle dog assessed as change in […] at 0.5 mg/kg/min, iv after 30 mins relative to baseline; format: toxicity, organism-based, Canis lupus familiaris; parameters: route intravenous; conditions: in vivo, 0.5 h; procedure, shortened: as §1
# Canis familiaris [5] = experiment: Cardiotoxicity in anesthetized beagle dog assessed as change in heart rate at 0.5 mg/kg/min, iv after 30 mins relative to baseline; format: toxicity, organism-based, Canis lupus familiaris; parameters: route intravenous; conditions: in vivo, 0.5 h; procedure, shortened: as §1
# Oryctolagus cuniculus [6] = experiment: Cardiotoxicity in anesthetized New Zealand White rabbit assessed as change in QRS width at 1 mg/kg/min, iv after 10 mins relative to baseline; format: toxicity, organism-based; parameters: route intravenous; conditions: in vivo
# Procedure, shortened: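 Female NZW rabbits anesthetized with ketamine 35 mg/kg ip plus xylazine 5 mg/kg ip, tracheotomized, ventilated with room air. ECG and systemic pressure monitored; HR, PR, QRS, QT, QTc quantified. After stabilization, continuous iv infusion 1 mg/kg/min for 1 h; values at 10 min as % change from baseline.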
# Oryctolagus cuniculus [7] = species on record: Oryctolagus cuniculus; experiment: Cardiotoxicity in New Zealand White rabbit heart assessed as change in QTc interval at 100 uM after 20 mins relative to baseline; format: toxicity; conditions: ex_vivo
# Procedure, shortened: (§2)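 Isolated Langendorff-perfused hearts from female NZW rabbits anesthetized with thiopental 30 mg/kg iv; heart excised into chilled Krebs-Henseleit solution. After parameters stabilized, compound perfused at 10, 30 and 100 µM for 20 min; ECG changes expressed as % change from baseline.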
# Heart = experiment: Cardiotoxicity in New Zealand White rabbit heart assessed as change in […] at 100 uM after 20 mins relative to baseline; format: toxicity, tissue-based, Oryctolagus cuniculus; procedure, shortened: as §2
# [8] = target: Voltage-gated inwardly rectifying potassium channel KCNH2 (Homo sapiens, UniProt Q12809); experiment: Inhibition of human ERG channel expressed in CHOK1 cells at 100 uM after 5 mins by patch clamp technique; format: cell-based; conditions: cho-k1, 5 min
# Sequence of Voltage-gated inwardly rectifying potassium channel KCNH2 (Q12809 whole entry): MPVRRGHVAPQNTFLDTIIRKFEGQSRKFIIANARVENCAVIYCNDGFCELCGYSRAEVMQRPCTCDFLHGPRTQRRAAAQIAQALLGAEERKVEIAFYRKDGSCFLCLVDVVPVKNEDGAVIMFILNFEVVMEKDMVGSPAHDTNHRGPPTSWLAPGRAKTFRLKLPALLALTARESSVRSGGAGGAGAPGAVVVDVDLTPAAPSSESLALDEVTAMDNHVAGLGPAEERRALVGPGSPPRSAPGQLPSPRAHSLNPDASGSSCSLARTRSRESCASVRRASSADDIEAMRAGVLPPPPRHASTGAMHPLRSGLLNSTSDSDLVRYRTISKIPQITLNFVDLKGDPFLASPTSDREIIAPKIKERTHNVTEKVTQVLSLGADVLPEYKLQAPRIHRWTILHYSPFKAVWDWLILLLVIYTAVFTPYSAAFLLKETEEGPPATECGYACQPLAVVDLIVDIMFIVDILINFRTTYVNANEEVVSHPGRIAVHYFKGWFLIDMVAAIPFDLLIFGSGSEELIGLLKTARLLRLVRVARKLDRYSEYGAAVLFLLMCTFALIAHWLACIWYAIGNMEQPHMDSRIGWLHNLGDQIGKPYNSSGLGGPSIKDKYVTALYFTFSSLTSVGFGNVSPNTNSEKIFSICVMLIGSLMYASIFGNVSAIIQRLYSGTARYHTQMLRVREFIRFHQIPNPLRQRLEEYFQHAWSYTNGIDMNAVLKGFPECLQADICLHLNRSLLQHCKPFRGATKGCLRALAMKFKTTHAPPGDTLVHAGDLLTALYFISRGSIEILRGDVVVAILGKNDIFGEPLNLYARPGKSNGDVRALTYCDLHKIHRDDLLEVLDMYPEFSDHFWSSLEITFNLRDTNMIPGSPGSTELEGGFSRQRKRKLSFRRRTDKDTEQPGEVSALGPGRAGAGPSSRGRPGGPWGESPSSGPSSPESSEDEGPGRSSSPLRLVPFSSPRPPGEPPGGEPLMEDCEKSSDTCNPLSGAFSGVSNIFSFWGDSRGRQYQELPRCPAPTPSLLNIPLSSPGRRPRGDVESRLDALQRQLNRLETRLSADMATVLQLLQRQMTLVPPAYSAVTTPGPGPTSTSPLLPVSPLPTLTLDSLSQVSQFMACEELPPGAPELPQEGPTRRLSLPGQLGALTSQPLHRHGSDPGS
# Procedure, shortened: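 CHO-K1 cells stably expressing hERG; automated patch clamp. Holding −80 mV, step to +50 mV for 2 s, then −40 mV for 2 s; tail peak current measured. Compound incubated 5 min.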
# CYP3A4 = CYP3A4 (Homo sapiens, UniProt P08684); experiment: Inhibition of CYP3A4 in human liver microsomes assessed as residual activity at 100 uM by LC/MS analysis; format: ADME, Microsome; conditions: read-out: Activity
# Sequence of CYP3A4 (P08684 whole entry): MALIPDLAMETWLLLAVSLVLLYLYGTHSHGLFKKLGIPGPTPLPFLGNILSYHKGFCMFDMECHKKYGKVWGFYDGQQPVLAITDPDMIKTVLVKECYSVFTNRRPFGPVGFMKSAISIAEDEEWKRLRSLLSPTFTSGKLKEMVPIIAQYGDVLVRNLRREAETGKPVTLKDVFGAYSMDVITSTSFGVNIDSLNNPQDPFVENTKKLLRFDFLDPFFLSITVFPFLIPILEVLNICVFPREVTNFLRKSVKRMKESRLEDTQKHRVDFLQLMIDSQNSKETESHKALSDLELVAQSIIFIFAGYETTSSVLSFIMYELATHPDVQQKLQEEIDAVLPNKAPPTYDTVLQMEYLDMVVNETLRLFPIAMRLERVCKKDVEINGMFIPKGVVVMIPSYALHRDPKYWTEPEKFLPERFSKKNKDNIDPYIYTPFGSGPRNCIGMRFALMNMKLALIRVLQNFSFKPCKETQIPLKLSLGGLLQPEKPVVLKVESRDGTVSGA
# Cynomolgus monkey [9] = experiment: Cardiotoxicity in cynomolgus monkey assessed as change in pulse rate at 1000 mg/kg, po after 4 hrs relative to baseline; conditions: in vivo
smiles,measurement,setting,value
CC[C@H](C[C@H](O)[C@@H](N)CN1CC(=O)N(c2ccccc2Cl)CC1(C)C)C(=O)N[C@H]1C2CC3CC1C[C@](O)(C3)C2.O=C(O)/C=C/C(=O)O,inhibition,Cynomolgus monkey [1],Active
same,inhibition,Cynomolgus monkey [2],Dose-dependent effect
same,Activity,Canis familiaris [3],5.8%
same,Activity,Canis familiaris [4],-1.5%
same,Activity,Canis familiaris [5],-5.4%
same,Activity,Oryctolagus cuniculus [6],-1.3%
same,Activity,Oryctolagus cuniculus [7],-3.2%
same,Activity,Heart,1.7%
same,inhibition (INH),[8],Not Active
same,activity at 100 µM,CYP3A4,77.9%
same,Activity,Cynomolgus monkey [9],0.3%
